Test results as given in ChEMBL document CHEMBL1141748, “Nocardimicins A, B, C, D, E, and F, siderophores with muscarinic M3 receptor inhibiting activity from Nocardia sp. TP-A0674” (J Nat Prod, 2005).

Legend:
[1] = molecular target: Muscarinic acetylcholine receptor M3 (Homo sapiens, UniProt P20309); experiment: Displacement of [3H]NMS from human muscarinic M3 receptor expressed in insect Sf9 cells
Method in brief: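 Competition binding used Sf9 membranes stably expressing human M3, incubated with 0.29 nM [3H]-NMS (assay Kd 0.078 nM, Bmax 3.2 pmol/mg protein) in 50 mM Tris-HCl, 10 mM MgCl2, 1 mM EDTA, pH 7.4, 25 °C, 1 h. Nonspecific binding was set with 1 µM atropine. IC50 was taken from competition curves and converted to apparent Ki by Cheng-Prusoff.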

[2] = molecular target: T1, Muscarinic acetylcholine receptor M1 (Homo sapiens, UniProt P11229); experiment: Binding affinity to human muscarinic M1 receptor expressed in insect Sf9 cells
T1 sequence (P11229 whole entry): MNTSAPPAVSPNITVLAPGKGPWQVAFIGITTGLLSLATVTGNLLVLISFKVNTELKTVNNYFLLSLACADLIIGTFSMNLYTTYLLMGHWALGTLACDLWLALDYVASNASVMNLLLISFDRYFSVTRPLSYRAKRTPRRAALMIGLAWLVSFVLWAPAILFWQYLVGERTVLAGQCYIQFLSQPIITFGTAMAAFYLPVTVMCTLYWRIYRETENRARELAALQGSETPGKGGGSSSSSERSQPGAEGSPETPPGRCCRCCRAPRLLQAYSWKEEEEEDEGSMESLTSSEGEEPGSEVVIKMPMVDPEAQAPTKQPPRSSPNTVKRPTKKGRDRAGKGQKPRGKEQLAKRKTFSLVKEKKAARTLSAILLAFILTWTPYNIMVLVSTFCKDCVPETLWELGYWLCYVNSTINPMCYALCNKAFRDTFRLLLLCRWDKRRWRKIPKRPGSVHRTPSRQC
Method in brief: (§1)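 Membranes from Sf9 insect cells stably expressing the human receptor were incubated with 0.29 nM [3H]-NMS in 50 mM Tris-HCl, 10 mM MgCl2, 1 mM EDTA, pH 7.4, for 1 h at 25 °C. Nonspecific binding was defined with 1 µM atropine. IC50 was taken from competition curves and converted to apparent Ki by Cheng-Prusoff.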

[3] = molecular target: T2, Muscarinic acetylcholine receptor M5 (Homo sapiens, UniProt P08912); experiment: Binding affinity to human muscarinic M5 receptor expressed in insect Sf9 cells; method in brief: as §1
T2 sequence (P08912 whole entry): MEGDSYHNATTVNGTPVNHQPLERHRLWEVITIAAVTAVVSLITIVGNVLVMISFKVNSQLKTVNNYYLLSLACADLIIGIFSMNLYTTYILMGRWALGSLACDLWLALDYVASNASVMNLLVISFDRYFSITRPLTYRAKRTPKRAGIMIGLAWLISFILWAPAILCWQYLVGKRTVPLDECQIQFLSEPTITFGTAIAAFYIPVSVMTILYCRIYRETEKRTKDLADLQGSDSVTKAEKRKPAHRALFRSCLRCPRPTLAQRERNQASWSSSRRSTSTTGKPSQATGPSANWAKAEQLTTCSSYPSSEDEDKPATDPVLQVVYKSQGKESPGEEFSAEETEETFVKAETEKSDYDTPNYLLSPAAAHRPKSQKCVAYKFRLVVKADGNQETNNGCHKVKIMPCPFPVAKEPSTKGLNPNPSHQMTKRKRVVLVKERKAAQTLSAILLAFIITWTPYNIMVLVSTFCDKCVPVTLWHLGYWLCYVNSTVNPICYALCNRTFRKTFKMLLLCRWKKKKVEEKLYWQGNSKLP

[4] = molecular target: T3, Muscarinic acetylcholine receptor M2 (Homo sapiens, UniProt P08172); experiment: Binding affinity to human muscarinic M2 receptor expressed in insect Sf9 cells; method in brief: as §1
T3 sequence (P08172 whole entry): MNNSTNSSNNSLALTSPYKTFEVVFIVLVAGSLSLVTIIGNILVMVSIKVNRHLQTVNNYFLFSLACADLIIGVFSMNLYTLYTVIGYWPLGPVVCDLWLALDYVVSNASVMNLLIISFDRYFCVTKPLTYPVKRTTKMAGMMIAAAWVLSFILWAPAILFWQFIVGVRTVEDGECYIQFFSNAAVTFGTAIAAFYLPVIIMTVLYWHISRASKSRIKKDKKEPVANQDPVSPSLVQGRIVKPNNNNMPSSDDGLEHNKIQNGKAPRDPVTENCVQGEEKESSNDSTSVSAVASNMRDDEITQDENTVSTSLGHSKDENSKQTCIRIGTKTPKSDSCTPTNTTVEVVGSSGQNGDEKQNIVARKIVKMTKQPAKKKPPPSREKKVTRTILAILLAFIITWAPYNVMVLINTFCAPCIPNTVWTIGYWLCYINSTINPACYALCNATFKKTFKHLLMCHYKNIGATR

[5] = molecular target: T4, Muscarinic acetylcholine receptor M4 (Homo sapiens, UniProt P08173); experiment: Binding affinity to human muscarinic M4 receptor expressed in insect Sf9 cells; method in brief: as §1
T4 sequence (P08173 whole entry): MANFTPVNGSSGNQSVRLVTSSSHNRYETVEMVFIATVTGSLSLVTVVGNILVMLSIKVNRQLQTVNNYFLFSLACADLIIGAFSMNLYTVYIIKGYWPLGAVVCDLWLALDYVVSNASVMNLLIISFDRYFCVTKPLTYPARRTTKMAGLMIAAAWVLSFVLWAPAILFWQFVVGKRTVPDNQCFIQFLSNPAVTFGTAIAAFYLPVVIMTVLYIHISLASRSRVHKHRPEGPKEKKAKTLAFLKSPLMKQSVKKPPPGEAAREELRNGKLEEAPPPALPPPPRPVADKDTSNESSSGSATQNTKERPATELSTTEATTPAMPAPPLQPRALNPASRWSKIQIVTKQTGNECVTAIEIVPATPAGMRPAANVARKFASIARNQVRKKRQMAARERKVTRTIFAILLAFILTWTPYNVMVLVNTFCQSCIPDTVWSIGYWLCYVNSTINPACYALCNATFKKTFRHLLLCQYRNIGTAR

Chain of Muscarinic acetylcholine receptor M3 (P20309 whole entry): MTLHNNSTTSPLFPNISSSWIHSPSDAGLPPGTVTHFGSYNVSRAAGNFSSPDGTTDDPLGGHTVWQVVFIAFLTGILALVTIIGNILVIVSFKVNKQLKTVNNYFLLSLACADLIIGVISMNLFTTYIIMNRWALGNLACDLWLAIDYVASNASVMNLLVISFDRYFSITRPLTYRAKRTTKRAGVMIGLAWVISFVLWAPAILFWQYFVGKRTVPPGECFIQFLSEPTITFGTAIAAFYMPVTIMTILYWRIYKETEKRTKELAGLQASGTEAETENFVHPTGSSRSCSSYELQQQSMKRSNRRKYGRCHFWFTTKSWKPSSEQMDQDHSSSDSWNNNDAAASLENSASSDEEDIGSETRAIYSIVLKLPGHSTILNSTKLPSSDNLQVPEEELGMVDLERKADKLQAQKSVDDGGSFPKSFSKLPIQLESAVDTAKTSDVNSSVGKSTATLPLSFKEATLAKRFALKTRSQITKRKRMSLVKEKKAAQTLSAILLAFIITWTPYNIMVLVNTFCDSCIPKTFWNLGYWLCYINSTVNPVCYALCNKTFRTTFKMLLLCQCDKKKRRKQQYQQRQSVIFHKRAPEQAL

SMILES	IC50 [1]	Ki [1]	other results
CCCCCCCCCCCC(OC(=O)C(CCCCN(O)C(C)=O)NC(=O)c1coc(-c2ccccc2O)n1)C(C)C(=O)NC1CCCCNC1=O (stereo not given) [NOCARDIMICIN C]	4.7 µM	1 µM	–
CCCCCCCCCCCCCC(OC(=O)C(CCCCN(O)C(C)=O)NC(=O)c1coc(-c2ccccc2O)n1)C(C)C(=O)NC1CCCCNC1=O (stereo not given) [NOCCARDIMICIN E]	4.56 µM	0.97 µM	–
CCCCCCCCCCCC(OC(=O)C(CCCCN(O)C(C)=O)NC(=O)c1coc(-c2ccccc2O)n1)C(C)C(=O)NC1CCCCN(O)C1=O (stereo not given) [NOCARDIMICIN B]	0.63 µM	0.13 µM	IC50 [2]: 2.03 µM; Ki [2]: 0.49 µM; IC50 [3]: 1.64 µM; Ki [3]: 1.18 µM; IC50 [4]: 1.78 µM; Ki [4]: 0.63 µM; IC50 [5]: 1.04 µM; Ki [5]: 0.14 µM

Further compounds by falling IC50 [1], results first:

IC50 [1]	Ki [1]	SMILES	other results
6.29 µM	1.33 µM	CCCCCCCCCCCCCCCC(OC(=O)C(CCCCN(O)C(C)=O)NC(=O)c1coc(-c2ccccc2O)n1)C(C)C(=O)NC1CCCCN(O)C1=O (stereo not given) [NOCARDIMICIN F]	–
5.89 µM	1.25 µM	CCCCCCCCCC(OC(=O)C(CCCCN(O)C(C)=O)NC(=O)c1coc(-c2ccccc2O)n1)C(C)C(=O)NC1CCCCN(O)C1=O (stereo not given) [NOCARDIMICIN A]	–
1.1 µM	0.23 µM	CCCCCCCCCCCCCC(OC(=O)C(CCCCN(O)C(C)=O)NC(=O)c1coc(-c2ccccc2O)n1)C(C)C(=O)NC1CCCCN(O)C1=O (stereo not given) [NOCARDIMICIN D]	–
